Type in all cases: functional
Test [1] concerns DRG neuron. Nature of the test: Increase in Ca2+ uptake in mouse DRG neurons at 20 ug/ml by Fura-2 dye-based fluorescence microscopy. In short, it runs like this:
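Mouse DRG cells plated in medium with additives and loaded with the Ca2+ dye Fura-2 AM. Compound applied directly at 20 μg/mL. Read-out is the fraction of cells showing a rise in Ca2+ concentration.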

The subject of test [2] is DRG neuron. Nature of the test: Increase in Ca2+ uptake in mouse DRG neurons at 10 ug/ml by Fura-2 dye-based fluorescence microscopy in presence of KCl relative to control. An outline of the steps:
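Mouse DRG cells plated in medium with additives and loaded with the Ca2+ dye Fura-2 AM. Compound applied at 10 μg/mL, then 25 mM KCl added. Ca2+ influx compared with control cells in the same well.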

Test [3] deals with DRG neuron. Nature of the test: Induction of depolarization of mouse DRG neurons at 10 ug/ml by Fura-2 dye-based fluorescence microscopy. An outline of the steps:
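Dorsal root ganglion cells were taken from mice, plated in medium with additives and loaded with Fura-2 AM. Intracellular Ca2+ was followed as the read-out while compound was applied at 10 μg/mL. This was followed by 25 mM KCl, with responses compared against control cells in the same well.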

SMILES strings stand for the structures. Calls of active or inactive are those of the source. The rule behind the calls is not given here.

Regarding `Cc1cc2cc(CCC(=O)O)c(O)c(O)c2c(=O)o1`, the result in the test with DRG neuron [1] was Active.
Turning to `CC(=O)Cc1cc2c(c(O)c1C(=O)O)-c1cc3c(c(O)c1CC2)C(=O)c1c(O)cc(O)cc1[C@H]3[C@H]1c2cc(O)cc(O)c2C(=O)c2c1cc1c(c2O)CCc2cc(CC(C)=O)c(C(=O)O)c(O)c2-1` (stereo in doubt; 1b), the outcome in the test with DRG neuron [2] was Active. Besides, the outcome in the test with DRG neuron [3] was inactive.

These data come from ChEMBL document CHEMBL3352407, “Griseorhodins D-F, neuroactive intermediates and end products of post-PKS tailoring modification in Griseorhodin biosynthesis” (J Nat Prod, 2014).
